Calls of active or inactive are those of the source.
Tests used:
[1] = Cytotoxicity against African green monkey BSC1 cells after 24 to 72 hrs by light microscopic analysis; type: cell-based, BSC-1; details: chlorocebus aethiops
In short: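 BSC-1 monkey kidney cells incubated with drug at 37 °C, dissolved in 10% Me₂SO in water. Cell destruction was scored by light microscopy at 24, 48 and 72 h. Toxicity was defined as cell death within 2 days. The maximal nontoxic concentration is the nontoxic level whose twofold increase causes toxicity.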

Human alphaherpesvirus 1 [2] = assay: Antiviral activity against Herpes simplex virus 1 HF infected in African green monkey BSC1 cells assessed as inhibition of viral progeny production at 50 ug/ml after 20 to 24 hrs by plaque reduction assay relative to control; type: functional; details: Human alphaherpesvirus 1, HF, BSC-1
In short: (§1)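 BSC-1 monkey kidney monolayers in DMEM with 10% fetal bovine serum, infected with HSV-1 strain HF at 10 pfu/cell. Drug, in 10% Me2SO in water, added at infection at the highest noncytotoxic concentration. Cultures held 20–24 h at 37 °C, then sonicated. Progeny titred by plaque assay on BSC-1 (3 h adsorption, agar overlay, 72 h, gentian violet). Inhibition is plaque count with drug versus without.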

BSC-1 [3] = assay: Inhibition of Herpes simplex virus 1 HF DNA polymerase-mediated DNA synthesis in African green monkey BSC1 cell nucleus after 60 mins by [3H]-TTP incorporation assay relative to control; type: cell-based; details: Human alphaherpesvirus 1
In short: (§2)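 Nuclei were taken from BSC-1 cells 20 h after HSV-1 infection by Dounce homogenization and low-speed spin. They were washed and incubated with drug for 60 min at 37 °C: 8 × 10⁶ nuclei, 80 mM K phosphate pH 7.4, 250 mM sucrose, 6 mM MgCl₂, 0.4 mM CaCl₂, 0.04 mM dATP/dGTP/dCTP, [³H]TTP, 1 mM ATP, PEP/pyruvate kinase, 5 mM EGTA. Read-out was TCA-precipitable radioactivity.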

Human alphaherpesvirus 1 [4] = assay: Antiviral activity against Herpes simplex virus 1 HF infected in African green monkey BSC1 cells assessed as inhibition of viral progeny production at 200 ug/ml after 20 to 24 hrs by plaque reduction assay relative to control; type: functional; details: Human alphaherpesvirus 1, HF, BSC-1; in short: as §1
BSC-1 [5] = assay: Inhibition of Herpes simplex virus 1 HF DNA polymerase-mediated DNA synthesis in African green monkey BSC1 cell nucleus at 200 ug/ml after 60 mins by [3H]-TTP incorporation assay relative to control; type: cell-based; details: Human alphaherpesvirus 1; in short: as §2
BSC-1 [6] = assay: Inhibition of Herpes simplex virus 1 HF DNA polymerase-mediated DNA synthesis in African green monkey BSC1 cell nucleus at 400 ug/ml after 60 mins by [3H]-TTP incorporation assay relative to control; type: cell-based; details: Human alphaherpesvirus 1; in short: as §2
BSC-1 [7] = assay: Inhibition of Herpes simplex virus 1 HF DNA polymerase-mediated DNA synthesis in African green monkey BSC1 cell nucleus at 25 to 300 ug/ml after 60 mins by [3H]-TTP incorporation assay relative to control; type: cell-based; details: Human alphaherpesvirus 1; in short: as §2
Human alphaherpesvirus 1 [8] = assay: Antiviral activity against Herpes simplex virus 1 HF infected in African green monkey BSC1 cells assessed as inhibition of viral progeny production at 25 ug/ml after 20 to 24 hrs by plaque reduction assay relative to control; type: functional; details: Human alphaherpesvirus 1, HF, BSC-1; in short: as §1
BSC-1 [9] = assay: Inhibition of Herpes simplex virus 1 HF DNA polymerase-mediated DNA synthesis isolated from virus-infected African green monkey BSC1 cells at 25 to 400 ug/ml by [3H]-TTP incorporation assay; type: cell-free; details: Human alphaherpesvirus 1
In short: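 HSV DNA polymerase came from nuclear extracts of BSC-1 cells 12 h post-infection, via 70% ammonium sulfate precipitation and sucrose gradients. Assay: 250 mM KCl, 2 mM MgCl₂, 0.05 mM dGTP/dATP/dCTP, 0.01 mM TTP plus [³H]TTP, 500 µg/mL activated calf thymus DNA, 10 mM Tris-HCl pH 8.1, 0.5 µg/mL BSA. Inhibition relative to drug-free reactions.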

Structure (SMILES) | MNTC [1] [µg/mL] | inhibition at 50 µg/mL (Human alphaherpesvirus 1 [2]) [%] | inhibition of viral DNA synthesis (active/not active) (BSC-1 [3]) | inhibition at 200 µg/mL (Human alphaherpesvirus 1 [4]) [%] | inhibition (BSC-1 [5]) [%] | inhibition (BSC-1 [6]) | inhibition (BSC-1 [7]) | inhibition at 25 µg/mL (Human alphaherpesvirus 1 [8]) [%] | inhibition (BSC-1 [9])
Cn1cc(NC(=O)c2cc(NC(=O)c3cc([N+](=O)[O-])cn3C)cn2C)cc1C(=O)NCC(=N)N | 50 | 98.1 | inactive |  |  |  |  |  | 
Cn1cc(NC(=O)c2cc(NC(=O)c3cc([N+](=O)[O-])cn3C)cn2C)cc1C(=O)Nc1cccc(C(=N)N)c1 | > 200 |  | inactive | 97.2 |  |  |  |  | 
Cn1cc(NC(=O)c2cc(NC(=O)c3cc(NC=O)cn3C)cn2C)cc1C(=O)NCCC#N | > 200 |  |  | 65.5 | 65 | Active |  |  | 
CC(CC#N)NC(=O)c1cc(NC(=O)c2cc(NC(=O)c3cc(NC=O)cn3C)cn2C)cn1C (stereo not drawn) | > 200 |  |  | 84.6 | < 42 | Active | Active |  | 
Cn1cc(NC(=O)c2cc(NC(=O)c3cc([N+](=O)[O-])cn3C)cn2C)cc1C(=O)NCCC(=N)N | > 200 |  | Active | 86.5 |  |  |  |  | 
Cn1cc(NC(=O)c2cc(NC(=O)c3cc(NC=O)cn3C)cn2C)cc1C(=O)NCC(=N)N | > 200 |  |  | 61 | 65 | Active |  |  | 
CC(CC(=N)N)NC(=O)c1cc(NC(=O)c2cc(NC(=O)c3cc([N+](=O)[O-])cn3C)cn2C)cn1C (stereo not drawn) | > 200 |  | Active | 93.7 |  |  |  |  | 
Cn1cc(NC(=O)c2cc(NC(=O)c3cc(NC=O)cn3C)cn2C)cc1C(=O)NCCC(=N)N | 25 |  |  |  | 95 | Active |  | 99.7 | Active
Cn1cc(NC=O)cc1C(=O)Nc1cc(C(=O)Nc2cc(C(=O)Nc3cccc(C(=N)N)c3)n(C)c2)n(C)c1 | > 200 |  |  | 97.1 | 65 | Active |  |  | Active
Cn1cc(NC=O)cc1C(=O)Nc1cc(C(=O)Nc2cc(C(=O)Nc3ccccc3C(=N)N)n(C)c2)n(C)c1 | > 200 |  |  | 96.7 | 65 | Active |  |  | 
Cn1cc(NC(=O)c2cc([N+](=O)[O-])cn2C)cc1C(=O)Nc1cc(C(=O)Nc2ccccc2C(=N)N)n(C)c1 | > 200 |  | inactive | 96.9 |  |  |  |  | 
Cn1cc(NC(=O)c2cc(NC(=O)c3cc([N+](=O)[O-])cn3C)cn2C)cc1C(=O)Nc1ccc(C(=N)N)cc1 | > 200 |  | inactive | 94.8 |  |  |  |  | 
CC(CC(=N)N)NC(=O)c1cc(NC(=O)c2cc(NC(=O)c3cc(NC=O)cn3C)cn2C)cn1C (stereo not drawn) | > 200 |  |  | 48 | 86 | Active |  |  | 
Cn1cc(NC=O)cc1C(=O)Nc1cc(C(=O)Nc2cc(C(=O)Nc3ccc(C(=N)N)cc3)n(C)c2)n(C)c1 | > 200 |  |  | 76.4 | < 42 | Active |  |  | 

From ChEMBL document CHEMBL3244017, “Structure--activity relationships of pyrrole amidine antiviral antibiotics. 1. Modifications of the alkylamidine side chain” (J Med Chem, 1979)
